Data published in ChEMBL document CHEMBL3632502, “Bivalent ligands incorporating curcumin and diosgenin as multifunctional compounds against Alzheimer's disease” (Bioorg Med Chem, 2015).
One block for each molecule: values may come before it. Active and inactive are the calls of the source. No cut-off for these calls is given here.

Columns and labels:
MC65 [1] = assay: (§1) Neuroprotective activity against tetracycline deficiency-mediated cell viability loss in human MC65 cells at 1 uM after 72 hrs by MTT assay relative to control; assay type: functional
In short: (§2)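 MC65 cells washed twice in PBS, seeded in Opti-MEM at 4×10^4 cells/well, treated at 37 °C under +TC or −TC for 72 h. MTT (5 mg/mL in PBS) added for 4 h, formazan dissolved in DMSO, A570 read. Viability expressed as percent of +TC control; EC50 from concentration series, SEM.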

[2] = Neuroprotective activity against tetracycline deficiency-mediated cell viability loss in human MC65 cells after 72 hrs by MTT assay; assay type: functional, cell-based; conditions: MC65, 72 h; in short: as §2
MC65 [3] = assay: Antioxidant activity in human MC65 cells assessed as decrease in tetracycline deficiency-mediated reactive oxygen species formation at 0.3 uM after 48 hrs by DCFH-DA probe-based flow cytometric analysis; assay type: functional, cell-based
In short: (§3)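 MC65 cells washed in PBS, resuspended in Opti-MEM, seeded at 2×10^6 cells/well, treated at 37 °C with or without TC (1 μg/mL in culture medium) for 48 h. Harvested cells washed in cold PBS, loaded with 25 μM DCFH-DA in PBS for 1 h in the dark, and analysed by flow cytometry. Fluorescence expressed as percent of control.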

MC65 [4] = assay: Effect on tetracycline deficiency-induced total amyloid beta40 level in human MC65 cells at 0.1 to 1 uM after 48 hrs by ELISA; assay type: functional, cell-based
In short: (§4)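 MC65 cells in Opti-MEM (4×10^4 cells/well) treated at 37 °C under +TC or −TC for 48 h. Conditioned medium captured on BNT77-coated plates overnight at 4 °C, detected with HRP-BA27 (Aβ40) or HRP-BC05 (Aβ42) for 1 h at room temperature, TMB 30 min, A450. Values in pM from Aβ standard calibration curves.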

[5] = Metal chelating activity assessed as compound-Cu2+ complex formation at 50 uM after 10 mins by UV-vis spectra analysis; assay type: physicochemical
In short: (§5)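 Compound (50 μM) mixed with CuSO4, FeCl2 or ZnCl2 (50 μM) in deionized water, kept 10 min at room temperature, then UV absorption spectrum recorded from 200 to 600 nm.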

[6] = Metal chelating activity assessed as compound-Zn2+ complex formation at 50 uM after 10 mins by UV-vis spectra analysis; assay type: physicochemical; in short: as §5
[7] = target: Amyloid-beta precursor protein (Homo sapiens) (UniProt P05067); assay: Inhibition of amyloid beta42 (unknown origin) aggregation after 48 hrs by ThT assay
Amyloid-beta precursor protein (Homo sapiens), sequence (P05067 whole entry): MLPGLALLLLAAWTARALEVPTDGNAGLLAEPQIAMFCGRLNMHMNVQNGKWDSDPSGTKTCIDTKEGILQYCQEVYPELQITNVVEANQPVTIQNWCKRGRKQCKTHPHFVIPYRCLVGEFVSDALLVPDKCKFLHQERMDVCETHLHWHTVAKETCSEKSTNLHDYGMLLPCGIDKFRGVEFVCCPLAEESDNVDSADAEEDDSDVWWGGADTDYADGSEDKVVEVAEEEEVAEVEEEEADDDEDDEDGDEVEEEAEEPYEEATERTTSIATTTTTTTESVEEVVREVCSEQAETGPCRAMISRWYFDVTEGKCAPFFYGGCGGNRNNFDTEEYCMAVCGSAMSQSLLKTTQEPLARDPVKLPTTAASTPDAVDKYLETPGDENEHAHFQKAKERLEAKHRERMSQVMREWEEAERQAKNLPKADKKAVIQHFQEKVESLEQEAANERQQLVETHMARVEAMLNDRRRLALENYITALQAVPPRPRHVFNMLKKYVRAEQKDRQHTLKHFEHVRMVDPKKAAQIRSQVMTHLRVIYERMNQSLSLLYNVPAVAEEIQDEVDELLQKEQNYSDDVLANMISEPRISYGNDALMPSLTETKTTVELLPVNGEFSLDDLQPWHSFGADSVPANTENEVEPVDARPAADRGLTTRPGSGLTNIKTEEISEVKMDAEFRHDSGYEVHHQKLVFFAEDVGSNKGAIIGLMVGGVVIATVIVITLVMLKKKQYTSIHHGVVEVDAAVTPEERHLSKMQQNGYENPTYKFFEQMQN
In short: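 Aβ42 (25 μM in PBS pH 7.4, 9 μL) mixed with 1 μL of compound in DMSO (0.01–100 μM solutions), triplicates with solvent control, incubated dark at room temperature 48 h. Then 5 μM ThT in 50 mM glycine pH 8.0 added; fluorescence read at ex 446/em 490 nm, with no-ThT background subtracted.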

[8] = as §1; assay type: functional; in short: as §2
MC65 [9] = assay: Effect on tetracycline deficiency-induced total amyloid beta42 level in human MC65 cells at 0.1 to 1 uM after 48 hrs by ELISA; assay type: functional, cell-based; in short: as §4
[10] = Metal chelating activity assessed as compound-Fe2+ complex formation at 50 uM after 10 mins by UV-vis spectra analysis; assay type: physicochemical; in short: as §5
[11] = target: Amyloid-beta precursor protein (Homo sapiens) (UniProt P05067); assay: Binding affinity to amyloid beta in human MC65 cells assessed as inhibition of tetracycline deficiency-induced amyloid beta oligomerization after 48 hrs by Western blot analysis; assay type: cell-based
In short: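 MC65 cells in Opti-MEM (2×10^6 cells/well) treated at 37 °C under +TC or −TC for 48 h, then lysed by sonication in Tricine buffer. Supernatant protein (20.0 μg, Bradford-quantified) run on Tris-Tricine SDS-PAGE and blotted to PVDF. Probed with 6E10 overnight at 4 °C, HRP secondary, chemiluminescence; α-tubulin loading control. Total oligomers quantified, n=6, SEM.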

MC65 [12] = assay: Antioxidant activity in human MC65 cells assessed as decrease in tetracycline deficiency-mediated reactive oxygen species formation at 0.1 uM after 48 hrs by DCFH-DA probe-based flow cytometric analysis; assay type: functional, cell-based; in short: as §3

Structure (SMILES): COc1cc(/C=C/C(=O)CC(=O)/C=C/c2ccc(O)c(OC)c2)ccc1O
Activity (MC65 [1]): inactive

Structure (SMILES): COc1cc(/C=C/C(=O)/C(Cc2cn(CCCCCCCCCC(=O)NCCOCCOCCOCC(=O)O[C@H]3CC[C@@]4(C)C(=CC[C@H]5[C@@H]6C[C@@H]7O[C@]8(CC[C@@H](C)CO8)[C@@H](C)[C@@H]7[C@@]6(C)CC[C@@H]54)C3)nn2)=C(O)/C=C/c2ccc(O)c(OC)c2)ccc1O
EC50 [2]: 309 nM

Activity [5]: Not Active
Activity [6]: Not Active
inhibition [7]: Dose-dependent effect
Activity [10]: Not Active
inhibition [11]: Dose-dependent effect
Structure (SMILES): COc1cc(/C=C/C(=O)/C(Cc2cn(CCCCC(=O)NCCOCCOCCOCC(=O)O[C@H]3CC[C@@]4(C)C(=CC[C@H]5[C@@H]6C[C@@H]7O[C@]8(CC[C@@H](C)CO8)[C@@H](C)[C@@H]7[C@@]6(C)CC[C@@H]54)C3)nn2)=C(O)/C=C/c2ccc(O)c(OC)c2)ccc1O
Activity (MC65 [3]): Active
Activity (MC65 [4]): inactive
Activity [8]: >=80%
Activity (MC65 [9]): inactive
EC50 [2]: 232 nM

Activity [5]: Not Active
Activity [6]: Not Active
inhibition [7]: Dose-dependent effect
Activity [10]: Not Active
inhibition [11]: Dose-dependent effect
Structure (SMILES): COc1cc(/C=C/C(=O)/C(Cc2cn(CCOCCOCCNC(=O)CCC(=O)O[C@H]3CC[C@@]4(C)C(=CC[C@H]5[C@@H]6C[C@@H]7O[C@]8(CC[C@@H](C)CO8)[C@@H](C)[C@@H]7[C@@]6(C)CC[C@@H]54)C3)nn2)=C(O)/C=C/c2ccc(O)c(OC)c2)ccc1O
Activity (MC65 [4]): inactive
Activity [8]: >=80%
Activity (MC65 [9]): inactive
EC50 [2]: 112 nM
Activity (MC65 [12]): Active

Structure (SMILES): CC(C)Cc1cn(CCOCCOCCNC(=O)CCC(=O)O[C@H]2CC[C@@]3(C)C(=CC[C@H]4[C@@H]5C[C@@H]6O[C@]7(CC[C@@H](C)CO7)[C@@H](C)[C@@H]6[C@@]5(C)CC[C@@H]43)C2)nn1
Activity (MC65 [1]): inactive

Structure (SMILES): CCCCCC(=O)O[C@H]1CC[C@@]2(C)C(=CC[C@@H]3[C@@H]4C[C@@H]5O[C@]6(CC[C@@H](C)CO6)[C@@H](C)[C@@H]5[C@@]4(C)CC[C@@H]32)C1
Activity (MC65 [1]): inactive

Structure (SMILES): COc1cc(/C=C/C(=O)/C(Cc2cn(CCCCCC(=O)NCCOCCOCCOCC(=O)O[C@H]3CC[C@@]4(C)C(=CC[C@H]5[C@@H]6C[C@@H]7O[C@]8(CC[C@@H](C)CO8)[C@@H](C)[C@@H]7[C@@]6(C)CC[C@@H]54)C3)nn2)=C(O)/C=C/c2ccc(O)c(OC)c2)ccc1O
Activity [8]: >=80%
EC50 [2]: 381 nM

Structure (SMILES): C[C@@H]1CC[C@@]2(OC1)O[C@H]1C[C@H]3[C@@H]4CC=C5C[C@@H](O)CC[C@]5(C)[C@H]4CC[C@]3(C)[C@H]1[C@@H]2C
Activity (MC65 [1]): inactive

Structure (SMILES): COc1cc(/C=C/C(=O)/C(Cc2cn(CCCCCCCC(=O)NCCOCCOCCOCC(=O)O[C@H]3CC[C@@]4(C)C(=CC[C@H]5[C@@H]6C[C@@H]7O[C@]8(CC[C@@H](C)CO8)[C@@H](C)[C@@H]7[C@@]6(C)CC[C@@H]54)C3)nn2)=C(O)/C=C/c2ccc(O)c(OC)c2)ccc1O
Activity [8]: >=80%
EC50 [2]: 1040 nM

Structure (SMILES): COC(=O)CCC(=O)NCCOCCOCCn1cc(C/C(C(=O)/C=C/c2ccc(O)c(OC)c2)=C(O)\C=C\c2ccc(O)c(OC)c2)nn1
Activity (MC65 [1]): inactive

Structure (SMILES): COc1cc(/C=C/C(=O)/C(Cc2cn(CCCCCCCCCCCC(=O)NCCOCCOCCOCC(=O)O[C@H]3CC[C@@]4(C)C(=CC[C@H]5[C@@H]6C[C@@H]7O[C@]8(CC[C@@H](C)CO8)[C@@H](C)[C@@H]7[C@@]6(C)CC[C@@H]54)C3)nn2)=C(O)/C=C/c2ccc(O)c(OC)c2)ccc1O
EC50 [2]: 4620 nM
